{"source": "ChEMBL document CHEMBL1129322", "about": "“Discovery and optimization of a novel class of orally active nonpeptidic endothelin-A receptor antagonists” (J Med Chem, 1996)", "key": {"[1]": {"molecular_target": "T1, Endothelin-1 receptor (Homo sapiens, UniProt P25101)", "T1 sequence (P25101 whole entry)": "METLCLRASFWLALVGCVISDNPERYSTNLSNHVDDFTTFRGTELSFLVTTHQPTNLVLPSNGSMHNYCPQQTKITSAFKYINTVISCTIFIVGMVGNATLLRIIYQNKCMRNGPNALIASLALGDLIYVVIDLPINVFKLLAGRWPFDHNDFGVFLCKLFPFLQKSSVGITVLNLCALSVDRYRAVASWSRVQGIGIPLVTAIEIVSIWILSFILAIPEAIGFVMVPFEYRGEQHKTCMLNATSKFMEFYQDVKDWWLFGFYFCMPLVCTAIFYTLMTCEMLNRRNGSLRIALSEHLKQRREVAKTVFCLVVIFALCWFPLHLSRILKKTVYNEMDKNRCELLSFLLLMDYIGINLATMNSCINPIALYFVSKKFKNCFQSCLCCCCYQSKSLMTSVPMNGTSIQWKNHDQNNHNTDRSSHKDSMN", "assay": "Binding affinity towards human Endothelin A receptor by measuring its ability to displace [125I]ET1 from CHO cells", "assay_type": "cell-based"}, "[2]": {"molecular_target": "T2, Endothelin receptor (Rattus norvegicus) (UniProt P26684+P21451)", "T2 sequence (P21451 whole entry, looked up)": "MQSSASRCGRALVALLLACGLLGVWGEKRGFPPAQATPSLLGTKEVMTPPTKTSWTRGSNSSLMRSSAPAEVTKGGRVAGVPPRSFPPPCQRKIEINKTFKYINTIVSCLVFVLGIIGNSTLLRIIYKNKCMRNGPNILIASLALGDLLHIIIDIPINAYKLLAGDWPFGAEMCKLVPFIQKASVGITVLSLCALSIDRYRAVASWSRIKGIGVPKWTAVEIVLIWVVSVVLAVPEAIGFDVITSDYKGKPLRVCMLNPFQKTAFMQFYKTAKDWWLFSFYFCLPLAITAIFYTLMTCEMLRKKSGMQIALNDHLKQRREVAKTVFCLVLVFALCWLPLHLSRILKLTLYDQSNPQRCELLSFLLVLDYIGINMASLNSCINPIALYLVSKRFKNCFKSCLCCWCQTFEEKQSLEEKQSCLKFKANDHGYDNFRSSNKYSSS", "T2 sequence (P26684 whole entry, looked up)": "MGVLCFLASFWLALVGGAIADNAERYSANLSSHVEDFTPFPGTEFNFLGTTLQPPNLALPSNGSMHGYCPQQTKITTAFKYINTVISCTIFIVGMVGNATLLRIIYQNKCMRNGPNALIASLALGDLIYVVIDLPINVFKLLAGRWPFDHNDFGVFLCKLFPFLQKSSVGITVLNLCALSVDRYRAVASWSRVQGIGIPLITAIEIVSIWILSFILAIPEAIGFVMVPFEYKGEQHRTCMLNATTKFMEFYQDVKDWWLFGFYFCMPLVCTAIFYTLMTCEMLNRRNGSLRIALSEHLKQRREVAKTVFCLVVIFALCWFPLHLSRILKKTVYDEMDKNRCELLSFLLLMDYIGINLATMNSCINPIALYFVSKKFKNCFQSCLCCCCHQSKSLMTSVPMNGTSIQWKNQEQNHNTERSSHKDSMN", "assay": "In vivo prevention of ET-1-induced sudden death in 6 rats by pretreatment with endothelin receptor antagonist at a dose of 30 mg/kg p.o.; 0/6", "assay_type": "functional, organism-based", "parameters": "dose 30 mg/kg", "in_short": "(§1)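 Male Sprague-Dawley rats (280-320 g) were pretreated orally with antagonist 4 h before a tail-vein injection of ET-1 (6 nmol/kg), which causes severe ECG disturbances and lethality within minutes. Oral doses were 10, 30 or 100 mg/kg. Lethality was scored as deaths/n, and ED100 was taken as the dose giving complete protection.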"}, "[3]": {"species": "Oryctolagus cuniculus", "assay": "Functional vascular ET-1 antagonism was determined in rabbit aorta rings with intact endothelium", "conditions": "read-out: pA2 (converted)"}, "[4]": {"system": "Rattus norvegicus", "assay": "Ability to protect rats from ET-1 induced sudden death in rats after intravenous administration", "assay_type": "functional", "in_short": "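Male Sprague-Dawley rats (280-320 g) received antagonist intravenously and were then challenged with ET-1 (6 nmol/kg) injected into a tail vein, a dose that causes lethality within minutes. ED100 was the intravenous dose giving complete protection from sudden death.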"}, "[5]": {"system": "Rattus norvegicus", "assay": "Ability to protect rats from ET-1 induced sudden death in rats after peroral administration", "assay_type": "functional", "in_short": "as §1"}, "[6]": {"molecular_target": "T3, Endothelin receptor type B (Homo sapiens, UniProt P24530)", "T3 sequence (P24530 whole entry)": "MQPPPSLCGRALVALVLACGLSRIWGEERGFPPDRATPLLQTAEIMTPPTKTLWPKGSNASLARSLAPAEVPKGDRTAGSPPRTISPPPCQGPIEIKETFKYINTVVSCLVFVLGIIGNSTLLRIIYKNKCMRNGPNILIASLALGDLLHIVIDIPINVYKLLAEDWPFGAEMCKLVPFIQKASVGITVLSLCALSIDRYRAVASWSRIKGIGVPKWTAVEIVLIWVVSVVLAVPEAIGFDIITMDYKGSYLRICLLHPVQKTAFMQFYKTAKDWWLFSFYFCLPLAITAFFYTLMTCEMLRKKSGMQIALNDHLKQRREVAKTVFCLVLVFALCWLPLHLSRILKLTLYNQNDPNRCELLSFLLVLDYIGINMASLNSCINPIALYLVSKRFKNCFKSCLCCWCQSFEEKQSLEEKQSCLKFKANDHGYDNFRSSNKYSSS", "assay": "(§2) Binding affinity towards human Endothelin B receptor by measuring its ability to displace [125I]ET-3 from CHO cells", "assay_type": "cell-based"}, "[7]": {"molecular_target": "T2, Endothelin receptor (Rattus norvegicus)", "assay": "In vivo prevention of ET-1-induced sudden death in 5 rats by pretreatment with endothelin receptor antagonist at a dose of 10 mg/kg p.o.; 5/5", "assay_type": "functional, organism-based", "parameters": "dose 10 mg/kg", "in_short": "as §1"}, "[8]": {"molecular_target": "T2, Endothelin receptor (Rattus norvegicus)", "assay": "In vivo prevention of ET-1-induced sudden death in 6 rats by pretreatment with endothelin receptor antagonist at a dose of 30 mg/kg p.o.", "assay_type": "functional, organism-based", "parameters": "dose 30 mg/kg", "in_short": "as §1"}, "[9]": {"molecular_target": "T2, Endothelin receptor (Rattus norvegicus)", "assay": "In vivo prevention of ET-1-induced sudden death in 5 rats by pretreatment with endothelin receptor antagonist at a dose of 100 mg/kg p.o.; 0/5", "assay_type": "functional, organism-based", "parameters": "dose 100 mg/kg", "in_short": "as §1"}, "[10]": {"molecular_target": "T2, Endothelin receptor (Rattus norvegicus)", "assay": "In vivo prevention of ET-1-induced sudden death in 9 rats by pretreatment with endothelin receptor antagonist at a dose of 30 mg/kg p.o.; 9/9", "assay_type": "functional, organism-based", "parameters": "dose 30 mg/kg", "in_short": "as §1"}, "[11]": {"system": "Rattus norvegicus", "assay": "Ability to protect rats from ET-1 induced sudden death in after peroral administration", "assay_type": "functional", "in_short": "as §1"}, "[12]": {"molecular_target": "T3, Endothelin receptor type B", "assay": "as §2", "assay_type": "cell-based", "in_short": "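Membranes ([…]) from stably transfected CHO cells expressing human ET_A or ET_B receptors, or guinea pig cerebellum (ET_B), incubated with 25 pmol/L [125I]ET-1 or [125I]ET-3 with or without drugs; nonspecific binding defined with […] ET-1.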", "remark": "listed apart in the source"}, "[13]": {"molecular_target": "T2, Endothelin receptor (Rattus norvegicus)", "assay": "In vivo prevention of ET-1-induced sudden death in 6 rats by pretreatment with endothelin receptor antagonist at a dose of 10 mg/kg p.o.; 6/6", "assay_type": "functional, organism-based", "parameters": "dose 10 mg/kg", "in_short": "as §1"}, "[14]": {"molecular_target": "T2, Endothelin receptor (Rattus norvegicus)", "assay": "In vivo prevention of ET-1-induced sudden death in 6 rats by pretreatment with endothelin receptor antagonist at a dose of 30 mg/kg p.o.; 2/6", "assay_type": "functional, organism-based", "parameters": "dose 30 mg/kg", "in_short": "as §1"}}}
{"smiles": "COc1cc(OC)nc(OC(C(=O)O)C(OC)(c2cccc(C)c2)c2cccc(C)c2)n1", "note": "(stereo unspecified)", "values": [{"measurement": "Ki", "setting": "[1]", "value": 24, "unit": "nM"}]}
{"smiles": "COc1cc(OC)nc(OC(C(=O)O)C(OC)(c2ccccc2)c2ccccc2)n1", "note": "(stereo unspecified)", "values": [{"measurement": "Lethality", "setting": "[2]", "value": 0}, {"measurement": "Kb", "setting": "[3]", "value": 45.7, "unit": "nM"}, {"measurement": "ED100", "setting": "[4]", "value": 10, "unit": "mg/kg"}, {"measurement": "ED100", "setting": "[5]", "value": 30, "unit": "mg/kg"}, {"measurement": "Ki", "setting": "[6]", "value": 371, "unit": "nM"}, {"measurement": "Lethality", "setting": "[7]", "value": 5}]}
{"smiles": "Cc1noc(NS(=O)(=O)c2cccc3c(N(C)C)cccc23)c1C", "note": "[BMS-182874]", "values": [{"measurement": "Lethality", "setting": "[8]", "value": 6}, {"measurement": "Kb", "setting": "[3]", "value": 81.3, "unit": "nM"}, {"measurement": "ED100", "setting": "[5]; po", "value": "> 100", "unit": "mg/kg"}]}
{"smiles": "COc1cc(OC)nc(OC(C(=O)O)C(OC)(c2cccc(F)c2)c2cccc(F)c2)n1", "note": "(stereo unspecified)", "values": [{"measurement": "Ki", "setting": "[1]", "value": 11, "unit": "nM"}]}
{"smiles": "CCCOc1ccc2c(c1)[C@@H](c1ccc(OC)cc1OCC(=O)O)[C@H](C(=O)O)[C@H]2c1ccc2c(c1)OCO2", "note": "[SB-209670]", "values": [{"measurement": "Kb", "setting": "[3]", "value": 0.158, "unit": "nM"}, {"measurement": "ED100", "setting": "[5]", "value": 100, "unit": "mg/kg"}]}
{"smiles": "COc1cc(OC)nc(OC(C(=O)O)C(OCCC(C)(C)C)(c2ccccc2)c2ccccc2)n1", "note": "(stereo unspecified)", "values": [{"measurement": "Ki", "setting": "[1]", "value": 340, "unit": "nM"}]}
{"smiles": "CCc1cc(CC)nc(OC(C(=O)O)C(OC)(c2ccccc2)c2ccccc2)n1", "note": "(stereo unspecified)", "values": [{"measurement": "Ki", "setting": "[1]", "value": 1, "unit": "nM"}]}
{"smiles": "COc1cc(OC)nc(OC(C(=O)O)C(OC)(c2ccc(C)cc2)c2ccc(C)cc2)n1", "note": "(stereo unspecified)", "values": [{"measurement": "Ki", "setting": "[1]", "value": 200, "unit": "nM"}]}
{"smiles": "CCc1cc(C)nc(OC(C(=O)O)C(OC)(c2ccccc2)c2ccccc2)n1", "note": "(stereo unspecified)", "values": [{"measurement": "Ki", "setting": "[1]", "value": 0.7, "unit": "nM"}]}
{"smiles": "COc1cc(OC)nc(OC(C(=O)O)C(OC)(c2ccc(Cl)cc2)c2ccc(Cl)cc2)n1", "note": "(stereo unspecified)", "values": [{"measurement": "Ki", "setting": "[1]", "value": 245, "unit": "nM"}]}
{"smiles": "CCOc1cc(OCC)nc(OC(C(=O)O)C(OC)(c2ccccc2)c2ccccc2)n1", "note": "(stereo unspecified)", "values": [{"measurement": "Ki", "setting": "[1]", "value": 174, "unit": "nM"}]}
{"smiles": "COc1cc(OC)nc(OC(C(=O)O)C(OC)(c2ccccc2F)c2ccccc2F)n1", "note": "(stereo unspecified)", "values": [{"measurement": "Ki", "setting": "[1]", "value": 150, "unit": "nM"}]}
{"smiles": "COc1nc(OC(C(=O)O)C(OC)(c2ccccc2)c2ccccc2)nc2c1CCC2", "note": "(stereo unspecified)", "values": [{"measurement": "Kb", "setting": "[3]", "value": 0.575, "unit": "nM"}, {"measurement": "Lethality", "setting": "[9]", "value": 0}, {"measurement": "Ki", "setting": "[1]", "value": 0.4, "unit": "nM"}, {"measurement": "Lethality", "setting": "[10]", "value": 9}, {"measurement": "ED100", "setting": "[11]", "value": 100, "unit": "mg/kg"}]}
{"smiles": "COC(=O)C(Oc1nc(OC)cc(OC)n1)C(C)(Oc1ccc(C(C)C)cc1)c1ccccc1", "note": "(stereo unspecified)", "values": [{"measurement": "Ki", "setting": "[1]", "value": 250, "unit": "nM"}, {"measurement": "Ki", "setting": "[12]", "value": 3, "unit": "µM"}]}
{"smiles": "COc1cc(OC)nc(OC(C(=O)O)C(O)(c2ccccc2)c2ccccc2)n1", "note": "(stereo unspecified)", "values": [{"measurement": "Ki", "setting": "[1]", "value": 130, "unit": "nM"}]}
{"smiles": "COC(=O)C(Oc1nc(OC)cc(OC)n1)C(C)(Oc1ccc(SC)cc1)c1ccccc1", "note": "(stereo unspecified)", "values": [{"measurement": "Ki", "setting": "[1]", "value": 160, "unit": "nM"}, {"measurement": "Ki", "setting": "[12]", "value": 4.7, "unit": "µM"}]}
{"smiles": "COc1cc(C)nc(OC(C(=O)O)C(OC)(c2ccccc2)c2ccccc2)n1", "note": "(stereo unspecified)", "values": [{"measurement": "Ki", "setting": "[1]", "value": 0.12, "unit": "nM"}]}
{"smiles": "COC(c1ccccc1)(c1ccccc1)C(Oc1nc(C)cc(C)n1)C(=O)O", "note": "(stereo unspecified)", "values": [{"measurement": "Ki", "setting": "[1]", "value": 1, "unit": "nM"}]}
{"smiles": "COc1nc(OC(C(=O)O)C(OC)(c2ccccc2)c2ccccc2)nc2c1CCO2", "note": "(stereo unspecified)", "values": [{"measurement": "Kb", "setting": "[3]", "value": 0.933, "unit": "nM"}, {"measurement": "ED100", "setting": "[5]", "value": 100, "unit": "mg/kg"}, {"measurement": "Lethality", "setting": "[9]", "value": 0}, {"measurement": "Ki", "setting": "[1]", "value": 0.9, "unit": "nM"}, {"measurement": "Lethality", "setting": "[13]", "value": 6}, {"measurement": "Lethality", "setting": "[14]", "value": 2}]}
{"smiles": "COc1cccc(Oc2c(NS(=O)(=O)c3ccc(C(C)(C)C)cc3)ncnc2OCCO)c1", "values": [{"measurement": "Kb", "setting": "[3]", "value": "> 1000", "unit": "nM"}, {"measurement": "ED100", "setting": "[5]", "value": ">100", "unit": "mg/kg"}]}
{"smiles": "COc1cccc(C(OC)(c2cccc(OC)c2)C(Oc2nc(OC)cc(OC)n2)C(=O)O)c1", "note": "(stereo unspecified)", "values": [{"measurement": "Ki", "setting": "[1]", "value": 22, "unit": "nM"}]}
